Laboratory results as given in ChEMBL document CHEMBL3585325, “Discovery of (1R,2S)-2-{[(2,4-Dimethylpyrimidin-5-yl)oxy]methyl}-2-(3-fluorophenyl)-N-(5-fluoropyridin-2-yl)cyclopropanecarboxamide (E2006): A Potent and Efficacious Oral Orexin Receptor Antagonist” (J Med Chem, 2015).

How the values were obtained:
[1] = test system: Mus musculus; experiment: Sleep promoting activity in C57BL/6NCrlCrlj mouse assessed as increase in non-REM sleep at 10 mg/kg, po administered immediately prior to beginning of dark cycle measured during first 3 hrs after drug administration by electroencephalogram/electromyogram analysis (reference value: 62.6 min); assay type: functional
Summary of the method: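 Male C57BL/6NCrlCrlj mice implanted with EEG/EMG electrodes were dosed orally in 10% Cremophor EL, 5% DMSO in saline just before lights-off (ZT12) and recorded from ZT12 to ZT20. Group sizes were n=6 dosed and n=7 vehicle. Stages were scored by software with blinded visual confirmation; cumulative first-3-h times are mean with SEM. Dunnett's test was run after one-way ANOVA.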

[2] = biological target: CYP3A (Homo sapiens, UniProt P08684+P20815+P24462+Q9HB55); experiment: Inhibition of CYP3A in human liver microsomes assessed as enzyme activity using midazolam as substrate incubated for 30 mins prior to substrate addition for 10 mins by LC-MS/MS analysis; assay type: ADME; conditions: probe midazolam
Summary of the method: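 Compound preincubated 30 min at 37 °C with human liver microsomes (0.2 mg/mL), with or without an NADPH-generating system. The mix was diluted 10-fold into a marker-substrate cocktail plus NADPH system and incubated 10 min at 37 °C. Marker metabolites were measured by LC-MS/MS; residual activity with NADPH was expressed relative to without.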

Cc1ncc(OC[C@@]2(c3cccc(F)c3)C[C@H]2C(=O)Nc2ccc(F)cn2)c(C)n1 [LEMBOREXANT]
Time [1]: 99.3 min | IC50 at 30 min [2]: > 20 µM
